From ChEMBL document CHEMBL1153582, “Expedient solid-phase synthesis of both symmetric and asymmetric diol libraries targeting aspartic proteases” (Bioorg Med Chem Lett, 2009)
pIC50, pKi: −log10 of the molar value.

Assays:
[1] = target: Plasmepsin II (Plasmodium falciparum, UniProt P46925); assay: Inhibition of Plasmodium falciparum plasmepsin-2 in fluorescence microplate assay
Outline: (§1)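 Library products were used as crude material, without purification, for direct in situ screening in a standard fluorescence microplate assay. IC50 was taken from inhibition curves plotted against log inhibitor concentration in nM.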

[2] = target: Plasmepsin I (Plasmodium falciparum, UniProt P39898); assay: Inhibition of Plasmodium falciparum plasmepsin-1 in fluorescence microplate assay; outline: as §1
Chain of Plasmepsin I (P39898 whole entry): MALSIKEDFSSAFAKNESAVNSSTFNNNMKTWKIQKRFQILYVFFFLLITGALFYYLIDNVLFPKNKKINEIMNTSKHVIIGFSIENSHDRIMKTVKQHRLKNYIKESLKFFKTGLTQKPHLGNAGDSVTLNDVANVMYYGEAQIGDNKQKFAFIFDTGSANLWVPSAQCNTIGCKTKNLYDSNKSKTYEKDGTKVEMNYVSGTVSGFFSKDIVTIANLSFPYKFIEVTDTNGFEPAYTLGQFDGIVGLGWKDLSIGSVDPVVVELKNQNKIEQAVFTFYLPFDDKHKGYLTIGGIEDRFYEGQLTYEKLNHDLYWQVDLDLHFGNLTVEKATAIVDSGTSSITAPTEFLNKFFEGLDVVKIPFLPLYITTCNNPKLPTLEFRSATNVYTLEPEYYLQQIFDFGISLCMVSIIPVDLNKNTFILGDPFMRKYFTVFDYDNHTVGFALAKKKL

[3] = target: Protease (Human immunodeficiency virus 1, UniProt Q9YQ12); assay: Inhibition of HIV1 protease by fluorescence microplate assay; outline: as §1
Chain of Protease (Q9YQ12 whole entry): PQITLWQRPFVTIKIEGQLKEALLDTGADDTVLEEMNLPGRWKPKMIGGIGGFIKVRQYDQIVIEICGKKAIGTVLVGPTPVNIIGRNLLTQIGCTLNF

Chain of Plasmepsin II (P46925 whole entry): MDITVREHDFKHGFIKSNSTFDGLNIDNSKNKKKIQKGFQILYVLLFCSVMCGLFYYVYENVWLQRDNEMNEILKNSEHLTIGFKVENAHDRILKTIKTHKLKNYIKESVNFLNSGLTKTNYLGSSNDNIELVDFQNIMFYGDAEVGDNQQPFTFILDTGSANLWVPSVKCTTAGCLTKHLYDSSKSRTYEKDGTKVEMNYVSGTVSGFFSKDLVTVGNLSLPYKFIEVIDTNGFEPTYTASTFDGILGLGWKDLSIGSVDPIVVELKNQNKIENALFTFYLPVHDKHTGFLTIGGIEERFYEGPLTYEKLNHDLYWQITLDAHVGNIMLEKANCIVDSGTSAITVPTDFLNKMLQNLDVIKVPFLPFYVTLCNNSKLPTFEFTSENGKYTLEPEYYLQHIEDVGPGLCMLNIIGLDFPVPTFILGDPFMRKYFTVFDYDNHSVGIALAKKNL

O=C(N[C@@H](Cc1ccccc1)[C@@H](O)[C@H](O)[C@H](Cc1ccccc1)NC(=O)c1ccc(F)cc1Cl)c1ccc(F)cc1Cl
pIC50 [1]: < 4.60 | pIC50 [2]: < 4.60 | pIC50 [3]: 6.40 | pKi [3]: 6.40

O=C(N[C@@H](Cc1ccccc1)[C@@H](O)[C@H](O)[C@H](Cc1ccccc1)NC(=O)c1ccc(F)cc1Cl)c1ccc2c(c1)OCCO2
pIC50 [1]: 4.93 | pIC50 [2]: < 4.60 | pIC50 [3]: < 4.60

CC(C)C[C@H](NC(=O)CC1CCCCC1)[C@@H](O)[C@H](O)[C@H](CC(C)C)NC(=O)CC1CCCCC1
pIC50 [1]: < 4.60 | pIC50 [2]: 5.58 | pIC50 [3]: < 4.60

Cc1ccc(C(=O)N[C@@H](Cc2ccccc2)[C@@H](O)[C@H](O)[C@H](Cc2ccccc2)NC(=O)C2CCOC2)cn1 (some centres undefined)
pIC50 [1]: 4.90 | pIC50 [2]: < 4.60 | pIC50 [3]: < 4.60

O=C(CC1CCCCC1)N[C@@H](Cc1ccccc1)[C@@H](O)[C@H](O)[C@H](Cc1ccccc1)NC(=O)CC1CCCCC1
pIC50 [1]: 5.41 | pIC50 [2]: 5.36 | pIC50 [3]: < 4.60

COc1ccccc1C(=O)N[C@@H](CC(C)C)[C@@H](O)[C@H](O)[C@H](CC(C)C)NC(=O)c1ccccc1OC
pIC50 [1]: < 4.60 | pIC50 [2]: < 4.60 | pIC50 [3]: 5.88
